We go through two compounds from ChEMBL document CHEMBL4257555, “Small molecule cores demonstrate non-competitive inhibition of lactate dehydrogenase” (Medchemcomm, 2018).

Structures are written as SMILES.

Experiment [1] deals with T1, L-lactate dehydrogenase B chain (Sus scrofa, UniProt P00336). Kind of experiment: Inhibition of porcine heart LDH using pyruvate as substrate and NADH as cofactor measured after 2 hrs by stopped-flow spectrometric method. Summed up:
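Stopped-flow assay of pig heart LDH (5 nN) with 100 μM NADH and 300 μM pyruvate in 100 mM sodium phosphate pH 7.2 at 37 °C, after 2 h inhibitor preincubation at 4 °C. A340 initial rates averaged over five shots and normalised to uninhibited activity. EC50 from a four-parameter fit with min, max, EC50 and Hill coefficient refined.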

Experiment [2] deals with T1, L-lactate dehydrogenase B chain. The experiment can be described thus: Non-competitive inhibition of porcine heart LDH using varying levels of pyruvate as substrate and NADH as cofactor measured after 2 hrs by double reciprocal lineweaver-burk plot analysis.

T1 sequence (P00336 whole entry): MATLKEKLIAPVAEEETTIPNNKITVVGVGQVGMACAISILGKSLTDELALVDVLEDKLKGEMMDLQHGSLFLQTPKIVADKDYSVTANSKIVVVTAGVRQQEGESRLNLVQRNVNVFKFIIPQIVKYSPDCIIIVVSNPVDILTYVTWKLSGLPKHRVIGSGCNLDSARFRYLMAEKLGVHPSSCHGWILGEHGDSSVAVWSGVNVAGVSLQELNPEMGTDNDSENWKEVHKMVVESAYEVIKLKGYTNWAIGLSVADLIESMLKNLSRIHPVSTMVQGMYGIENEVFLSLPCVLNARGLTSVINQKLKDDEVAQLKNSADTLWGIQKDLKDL

A word on the EC50: it is the concentration that produces a half-maximal response. A low value points to an effect from little substance. One may read the Ki as the dissociation constant of the complex between target and ligand, obtained from inhibition or displacement. In turn, `NC(=O)c1cc(O)cc(O)c1` returned an EC50 in experiment [1] of 712 µM. In addition, the Ki in experiment [2] came to 355 µM.

In turn, `CC(=O)Nc1cccc(O)c1` [METACETAMOL] displayed an EC50 in experiment [1] of 78 µM. For the same compound, affinity in experiment [2] was put at a Ki of 498 µM.
